According to ChEMBL document CHEMBL4828729, “MSBA-S - A pentacyclic sulfamate as a new option for radiotherapy of human breast cancer cells” (Eur J Med Chem, 2021):
Calls of active or inactive are those of the source.

Experiments:
Hs-578T [1] = assay: Anticlonogenic activity against human Hs-578T cells assessed as clonogenic survival rate at 40 uM measured after 24 hrs by giemsa staining based survival assay relative to control; format: functional
Procedure, shortened: (§1)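 Cells seeded in 6-well plates and treated 24 h after seeding for 24 h. They were then trypsinized, counted and reseeded at 300 or 600 cells per 75 cm² flask. Colonies grew for about 12-14 days before paraformaldehyde fixation and 10% Giemsa staining. Only colonies of more than about 50 cells were scored for surviving fraction relative to control. Mean +SD of three independent experiments.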

MCF7 = assay: Cytotoxicity against human MCF7 cells assessed as reduction in cell viability measured after 96 hrs by SRB assay; format: functional, cell-based; details: MCF7, 96 h
Procedure, shortened: (§2)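 Compounds were prepared as 20 mM DMSO stocks and applied 24 h after seeding in 96-well plates at 1-100 (so in the source) for 96 h under standard conditions. Cells were fixed with 10% trichloroacetic acid, stained with 0.4% SRB, washed with 1% acetic acid and dissolved in 20 mM Tris base. Absorbance was read at 540 nm. IC50 is the half-maximal inhibitory concentration, with a cut-off of 50. Mean ± SD of at least three independent experiments.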

Hs-578T [2] = assay: Induction of apoptosis in human Hs-578T cells assessed as nuclei shrinkage at 40 uM measured after 72 hrs by DAPI staining based fluorescence microscopy relative to control; format: functional
Procedure, shortened: (§3)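 After 72 h treatment under standard conditions, cells were trypsinized and pelleted together with the culture supernatant. They were resuspended in PBS, fixed in 70% ethanol, cytospun onto slides and stained with DAPI for 5 min. Apoptotic cells were scored by nuclear shrinkage. Mean +SD of three independent experiments.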

Hs-578T [3] = assay: Cytotoxicity against human Hs-578T cells assessed as reduction in cell viability measured after 96 hrs by SRB assay; format: functional, cell-based; procedure, shortened: as §2
MDA-MB-231 [4] = assay: Induction of apoptosis in human MDA-MB-231 cells assessed as nuclei shrinkage at 40 uM measured after 72 hrs by DAPI staining based fluorescence microscopy relative to control; format: functional; procedure, shortened: as §3
BT-20 = assay: Cytotoxicity against human BT-20 cells assessed as reduction in cell viability measured after 96 hrs by SRB assay; format: functional, cell-based; details: BT-20, 96 h; procedure, shortened: as §2
MDA-MB-231 [5] = assay: Cytotoxicity against human MDA-MB-231 cells assessed as reduction in cell viability measured after 96 hrs by SRB assay; format: functional, cell-based; details: MDA-MB-231, 96 h; procedure, shortened: as §2
MDA-MB-231 [6] = assay: Anticlonogenic activity against human MDA-MB-231 cells assessed as clonogenic survival rate at 40 uM measured after 24 hrs by giemsa staining based survival assay relative to control; format: functional; details: read-out: INH; procedure, shortened: as §1
MDA-MB-231 [7] = assay: Antimigratory activity against human MDA-MB-231 cells assessed as inhibition of cell migration measured by wound healing assay relative to control; format: functional
[8] = test system: MDA-MB-231 (Homo sapiens); assay: Antimigratory activity against human MDA-MB-231 cells assessed as inhibition of cell migration measured by wound healing assay
Hs-578T [9] = assay: Anticlonogenic activity against human Hs-578T cells assessed as clonogenic survival rate at 10 uM measured after 24 hrs by giemsa staining based survival assay relative to control; format: functional; procedure, shortened: as §1
Hs-578T [10] = assay: Induction of apoptosis in human Hs-578T cells assessed as late apoptotic cells at 10 uM measured after 24 hrs by Annexin V/propidium iodide staining based flow cytometry relative to control; format: functional
Procedure, shortened: (§4)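 Cells were seeded in 6-well plates, grown 24 h and then treated for 24 h. They were resuspended in binding buffer (10 mM HEPES/NaOH, 140 mM NaCl, 5 mM CaCl₂, pH 7.4) and stained for 15 min with propidium iodide and/or Annexin V. Flow cytometry classified vital (Q3), necrotic (Q1), late apoptotic (Q2) and apoptotic (Q4) populations.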

MDA-MB-231 [11] = assay: Induction of apoptosis in human MDA-MB-231 cells assessed as nuclei shrinkage at 10 uM measured after 72 hrs by DAPI staining based fluorescence microscopy relative to control; format: functional; procedure, shortened: as §3
MDA-MB-231 [12] = assay: Induction of apoptosis in human MDA-MB-231 cells assessed as necrotic cells at 10 uM measured after 24 hrs by Annexin V/propidium iodide staining based flow cytometry relative to control; format: functional; procedure, shortened: as §4
MDA-MB-231 [13] = assay: Induction of apoptosis in human MDA-MB-231 cells assessed as early apoptotic cells at 10 uM measured after 24 hrs by Annexin V/propidium iodide staining based flow cytometry relative to control; format: functional; procedure, shortened: as §4
MDA-MB-231 [14] = assay: Radiosensitization activity in human MDA-MB-231 cells assessed as ratio of DMSO treated surviving fraction to compound treated surviving fraction at 5 uM pre-incubated for 24 hrs prior to irradiation and measured by giemsa staining based assay; format: functional
Procedure, shortened: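 Cells were incubated for 24 h with 5 (so in the source) compound, then irradiated with 6, 10 or 14 Gy. Colonies of more than about 50 cells were counted after about 12-14 days with Giemsa staining and normalized to unirradiated controls. DMF is the surviving fraction of DMSO control cells divided by that of treated cells, reported at 10% survival.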

Hs-578T [15] = assay: Induction of apoptosis in human Hs-578T cells assessed as necrotic cells at 10 uM measured after 24 hrs by Annexin V/propidium iodide staining based flow cytometry relative to control; format: functional; procedure, shortened: as §4
MDA-MB-231 [16] = assay: Anticlonogenic activity against human MDA-MB-231 cells assessed as clonogenic survival rate at 10 uM measured after 24 hrs by giemsa staining based survival assay relative to control; format: functional; procedure, shortened: as §1
MDA-MB-231 [17] = assay: Induction of apoptosis in human MDA-MB-231 cells assessed as late apoptotic cells at 10 uM measured after 24 hrs by Annexin V/propidium iodide staining based flow cytometry relative to control; format: functional; procedure, shortened: as §4
Hs-578T [18] = assay: Induction of apoptosis in human Hs-578T cells assessed as early apoptotic cells at 10 uM measured after 24 hrs by Annexin V/propidium iodide staining based flow cytometry relative to control; format: functional; procedure, shortened: as §4
Hs-578T [19] = assay: Induction of apoptosis in human Hs-578T cells assessed as nuclei shrinkage at 10 uM measured after 72 hrs by DAPI staining based fluorescence microscopy relative to control; format: functional; procedure, shortened: as §3
MDA-MB-231 [20] = assay: Induction of apoptosis in human MDA-MB-231 cells assessed as increase in ROS production at 20 uM measured after 24 hrs by CM-H2DCFDA staining based flow cytometry analysis relative to control; format: functional; details: dose 5 µM, in the assay text read “at 5 uM” for “at 20 uM”
Procedure, shortened: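 Cells were plated in 6-well plates for 24 h, then treated for 24 h. They were loaded with 0.5 CM-H2DCFDA in PBS with CaCl₂/MgCl₂ for 30 min at 37 °C, washed, exposed to trypsin-EDTA (0.5%) for 3 min at 37 °C and detached with PBS. Fluorescence from dye conversion to chloromethyl-dichlorofluorescein was measured by flow cytometry. Values are fold change versus DMSO-treated cells.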

Hs-578T [21] = assay: Induction of apoptosis in human Hs-578T cells assessed as nuclei shrinkage at 20 uM measured after 72 hrs by DAPI staining based fluorescence microscopy relative to control; format: functional; procedure, shortened: as §3

SMILES	inhibition at 40 µM (Hs-578T [1]) [%]	IC50 (MCF7) [µM]	Activity (Hs-578T [2]) [%]	IC50 (Hs-578T [3]) [µM]	IC50 (BT-20) [µM]	IC50 (MDA-MB-231 [5]) [µM]	clonogenic survival relative to control at 40 µM (MDA-MB-231 [6]) [%]	other results
C=C(C)[C@@H]1CC[C@]2(C(=O)NCc3ccccc3)CC[C@]3(C)[C@H](CC[C@@H]4[C@@]5(C)CC[C@H](OS(N)(=O)=O)C(C)(C)[C@@H]5CC[C@]43C)[C@@H]12	73.1	7.5	3.5	18.8	16.2	15.2	80.6	Activity (MDA-MB-231 [4]): 2.1%
C=C(C)[C@@H]1CC[C@]2(C(=O)O)CC[C@]3(C)[C@H](CC[C@@H]4[C@@]5(C)CC[C@H](O)C(C)(C)[C@@H]5CC[C@]43C)[C@@H]12								inhibition (MDA-MB-231 [7]): Active; inhibition [8]: Active
CC1(C)CC[C@]2(C(=O)NCc3ccccc3)CC[C@]3(C)C(=CC[C@@H]4[C@@]5(C)CC[C@H](OS(N)(=O)=O)C(C)(C)[C@@H]5CC[C@]43C)[C@@H]2C1	73.1	> 50	3.5	15.8	16.2	> 50	80.6	
CC(=O)[C@@H]1CC[C@]2(C(=O)NCc3ccccc3)CC[C@]3(C)[C@H](CC[C@@H]4[C@@]5(C)CC[C@H](OS(N)(=O)=O)C(C)(C)[C@@H]5CC[C@]43C)[C@@H]12	73.1	9.3	3.5	16.9	32	> 50	80.6	Activity (MDA-MB-231 [4]): 2.1%
CC1(C)CC[C@]2(C(=O)NCc3ccccc3)CC[C@]3(C)C(=CC[C@@H]4[C@@]5(C)C[C@@H](OS(N)(=O)=O)[C@H](OS(N)(=O)=O)C(C)(C)[C@@H]5CC[C@]43C)[C@@H]2C1		4.9		3.8	5.8	3.7		inhibition at 10 µM (Hs-578T [9]): 16.5%; Activity (Hs-578T [10]): 44.4%; Activity (MDA-MB-231 [11]): 8.9%; Activity (MDA-MB-231 [12]): 1.6%; Activity (MDA-MB-231 [13]): 7.4%; Ratio (MDA-MB-231 [14]): 1.14; Activity (Hs-578T [15]): 2.6%; inhibition at 10 µM (MDA-MB-231 [16]): 42.1%; Activity (MDA-MB-231 [17]): 18.4%; Activity (Hs-578T [18]): 8.7%; Activity (Hs-578T [19]): 22.1%; fold change (FC) (MDA-MB-231 [20]): 5.7
C[C@H]1[C@H](C)CC[C@]2(C(=O)NCc3ccccc3)CC[C@]3(C)C(=CC[C@@H]4[C@@]5(C)CC[C@H](OS(N)(=O)=O)C(C)(C)[C@@H]5CC[C@]43C)[C@H]12	73.1				16.2		80.6	Activity (Hs-578T [21]): 3.5%
CC1(C)CC[C@]2(C(=O)O)CC[C@]3(C)C(=CC[C@@H]4[C@@]5(C)CC[C@H](O)C(C)(C)[C@@H]5CC[C@]43C)[C@@H]2C1								inhibition (MDA-MB-231 [7]): inactive
